Data on 14 molecules can be found in PubChem BioAssay AID2608 (Broad Institute, 2010).

The subject of this test is BJeLR fibroblasts viability, alamar blue fluorescence, 48 h. Put plainly: cytotoxicity toward RAS-transformed BJeLR fibroblasts, dose response, cell-based, alamar blue fluorescence, 48 h, powder samples (AID 2608). A digest of the protocol: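 Assay system: HRASV12-transformed BJ fibroblasts / Amount: 1000 cells per well / Compound dosing: 2-fold series, 0.01 to 5.33 µg/mL final / Buffer or medium: DMEM/M199 growth medium supplemented with FBS / Technique: alamar blue fluorescence, excitation 544 nm, emission 590 nm / Times: 48 h exposure, 37 °C, 5% CO2, ~16 h alamar blue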
On the technique in general: Alamar Blue is a resazurin reagent that responds to reducing activity.
As to `C=CCOc1ccccc1CN(C(=O)CCl)c1ccc2c(c1)OCO2`, the concentration giving a half-maximal response (EC50) (usually the concentration needed to bring the measured effect to its halfway point) was 855 nM.

As to `Cc1ccc(N(C(=O)CCl)C(C(=O)NC2CCCCC2)c2cccnc2)cc1C` (centres undefined), the EC50 is 160 nM.

In the case of `Cc1ccc(C2CC(c3cccs3)=NN2C(=O)CCl)cc1` (centres undefined), the EC50 is 776 nM.

Turning to `Nc1nc(CCl)nc(Nc2ccc3ccccc3c2)n1`, the EC50 was 85 nM.

On to `COc1ccc(CN(CCC(c2ccccc2)c2ccc(OC(C)C)cc2)C(=O)CCl)cc1OC` (centres undefined), for which the EC50 was 642 nM.

As to `COc1ccc(N(C(=O)CCl)C(C(=O)NCCc2ccccc2)c2cccs2)cc1` (centres undefined), the EC50 was 217 nM.

Take `COc1cccc(N(C(=O)CCl)C(C(=O)NCCc2ccccc2)c2cccs2)c1` (centres undefined): the EC50 was 168 nM.

Turning to `O=C(CCl)N=c1sccn1Cc1ccccc1Cl`, the EC50 was 149 nM.

`COc1ccc(C(C(=O)NC2CCCCC2)N(C(=O)CCl)c2ccc(C)cc2)cc1` (centres undefined): the EC50 was 161 nM.

For `COC(=O)[C@@H]1Cc2c([nH]c3ccccc23)C(C)(C)N1C(=O)CCl`, the EC50 is 475 nM.

`CCCCCCCN(C(=O)CCl)c1cccc(C)c1`: the EC50 was 119 nM.

As for `CCOc1ccc(Nc2nc(N)nc(CCl)n2)cc1`, the EC50 is 226 nM.

Regarding `COc1ccc(C(C(=O)NC2CCCCC2)N(C(=O)CCl)c2cccc(Cl)c2)cc1` (centres undefined), the EC50 is 171 nM.

For the molecule `COc1ccc(N(C(=O)CCl)C(C(=O)NCCc2ccccc2)c2cccs2)cc1Cl` (centres undefined), the EC50 was 26 nM.
